Bioassay records from PubChem.
Hits are enriched below; roughly 3.6% of the tested compounds scored in any of these assays.
EBNA-1 inh – blocks EBNA-1 binding to DNA. EBNA-1 DNA binding, fluorescence polarization. inhibition, % at 14.8 µM. actives 0.34% (n = 300,000); in the data active = inhibition above about 28%
NR3A LBD binder – modulates the human NR3A ligand-binding domain; NR3A LBD differential scanning fluorimetry, Tm shift; 0% = protein alone, 100% = glycine-bound protein; Tm shift relative to glycine control, % at 25 µM; actives 2.5% (n = 340,000); AID 1259313;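 active = melting temperature shift of at least 10% of the positive control shift, at one fixed dose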
DNA FID counter – displaces DNA intercalator in HCV helicase counter-screen; AID 1845; actives 0.17% (n = 290,000); DNA fluorescent intercalator displacement, fluorescence; inhibition, % at 7.9 µM; in the data active = inhibition above about 37%;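 also: 0% = vehicle and 100% = reference compound; higher means more ethidium bromide displaced from hairpin DNA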
FGF22 binding – FGF22 (human) thermal shift binding | Q9HCT0 | recombinant FGF22 thermal shift, SYPRO orange fluorescence; percent of sucrose octasulfate shift, DMSO zero | activity (Tm shift, normalised), % at 9.99 µM | actives 1.5% (n = 340,000);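 active = mean Tm shift, scaled 0 neutral to 100 positive control, at about 1.3% or above, every replicate too, limit read from the data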
Target sequence (Q9HCT0 whole entry, looked up): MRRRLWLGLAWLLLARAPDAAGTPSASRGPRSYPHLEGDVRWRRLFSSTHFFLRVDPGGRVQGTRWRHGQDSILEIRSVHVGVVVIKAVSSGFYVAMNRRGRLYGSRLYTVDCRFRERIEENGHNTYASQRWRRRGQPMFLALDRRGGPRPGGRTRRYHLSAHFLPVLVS
HCV NS3 hel inh – blocks Hepatitis C virus NS3 helicase unwinding; inhibition, % at 10.9 µM; AID 1800; actives 0.56% (n = 290,000); NS3 helicase DNA unwinding, Cy5 molecular beacon fluorescence;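 active = inhibition above the mean of all tested compounds plus 3 SD, set per campaign, cut at about 35% in these data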;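 also: 0% = DMSO wells and 100% = thioflavine S control wells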
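System: NS3 helicase fragment of HCV / Schedule: 1 h at 25 °C / Control set: DMSO alone as 0% and 110 µM thioflavine S as 100% / Reagent: Cy5/quencher beacon DNA duplex and ATP to start / Technique: Cy5 fluorescence / Replication: singlicate / Evaluation: % inhibition of end-to-start signal ratio versus controls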
ZTA counter – ZTA (EBV) inhibition in EBNA-1 counter-screen. P03206. ZTA-DNA binding, fluorescence polarization. inhibition, % at 11 µM. actives 0.15% (n = 320,000); in the data active = inhibition above about 33%
Target sequence (P03206 whole entry, looked up): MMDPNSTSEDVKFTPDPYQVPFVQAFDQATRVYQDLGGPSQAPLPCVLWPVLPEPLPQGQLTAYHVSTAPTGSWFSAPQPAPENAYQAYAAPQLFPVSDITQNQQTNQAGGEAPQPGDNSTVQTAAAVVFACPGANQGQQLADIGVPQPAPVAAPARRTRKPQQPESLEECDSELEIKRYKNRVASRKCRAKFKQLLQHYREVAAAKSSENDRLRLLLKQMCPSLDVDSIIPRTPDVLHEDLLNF
Active calls of the source: *; · = no result given.

SMILES	EBNA-1 inh	NR3A LBD binder	DNA FID counter	FGF22 binding	HCV NS3 hel inh	ZTA counter
O=[N+]([O-])c1ccc(-c2ccc(/C=N/O)o2)cc1	-7	33*	6	0	2	-8
CC(=O)c1ccc(NC(=O)COC(=O)C2CCN(S(=O)(=O)c3cccs3)CC2)cc1	·	0	·	0	·	·
CCOC(=O)c1c(C)[n+]([O-])c2ccc3c(non3O)c12	2	-1	-1	44*	6	-6
COC(=O)c1sccc1NC(=O)c1cccc(Cl)c1	-2	5	·	0	·	3
COc1ccc(NC(=O)Nc2ccc3nccnc3c2)cc1	-7	-1	-1	·	-6	-8
S=C(N/N=C/c1ccccc1Cl)Nc1ccccc1	12	-7	-8	·	7	5
COc1ccc2[nH]cc(/C=N/NS(=O)(=O)c3ccc(C)cc3)c2c1	5	25*	6	0	-12	-11
CNC[C@@H]1Oc2ccc(NS(=O)(=O)c3ccc(Cl)cc3)cc2CC(=O)N([C@H](C)CO)C[C@H]1C	·	·	·	0	·	·
CN(C)S(=O)(=O)c1ccc(C(=O)OCc2ccc([N+](=O)[O-])cc2)cc1	-12	0	-1	44*	0	-15
O=C(O)c1cc(=O)n(Cc2ccccc2)c(=O)[nH]1	·	-1	0	0	4	·
C[C@H](CO)N1C[C@H](C)[C@H](CN(C)C(=O)CC2CC2)Oc2cc(-c3cccnc3)ccc2S1(=O)=O	·	·	·	0	·	·
Brc1ccc(C=Nc2ccc(Nc3ccccc3)cc2)s1	0	12*	6	·	-99	-3
CCOC(=O)Cc1c(Sc2ccccc2)c2ccccc2n1C	-8	12*	-6	0	-1	2
S=C1NCCOCCOCCOCCNC(=S)N2CCOCCOCCN1CCOCCOCC2	-1	-2	-20	43*	-2	11
N#C/C(=C\c1ccc(F)cc1)c1nc(-c2ccco2)cs1	-12	24*	-4	0	3	-8
O=c1c2ccc([N+](=O)[O-])cc2ncn1CCOc1ccc(Cl)cc1	-2	-22	8	0	-9	8
Cc1ccc(Cn2cc(/C=C/C(=O)O)c(-c3ccccc3)n2)cc1	4	-1	-31	·	18	-8
O=C(CSc1ncnc2sc3c(c12)CCC3)NCC1CCCO1 (stereo not given)	-1	5	-22	0	-5	2
O=C(Nc1cccc(Cl)c1)OCCOc1ccccc1	·	15*	-8	0	-8	·
COc1ccc(NC(=O)Cn2nnc(C(=O)NCc3ccccc3)c2N)cc1Cl	-10	-4	-2	·	-2	13
COc1ccc(/C=N/NC(=O)c2cccc(NC(C)=O)c2)c(OC)c1	-12	-2	-12	43*	-5	3
COc1ccc(/C=N/NC(=O)c2ccc(OC)c(OC)c2)cc1COc1c(F)c(F)c(F)c(F)c1F	·	12*	-35	0	-7	·
COC(=O)c1sc(C(C)(C)C)cc1CS(=O)(=O)c1ccc(Cl)cc1	-1	0	-26	15*	-2	-9
O=C(C1CC1)N1CC2(C1)[C@H](c1ccccc1)[C@@H](CO)N2Cc1cncnc1	·	·	·	0	·	·
CNCC(=O)Nc1ccc(Cl)c(C(F)(F)F)c1	1	-5	9	43*	11	-7
SMILES	EBNA-1 inh	NR3A LBD binder	DNA FID counter	FGF22 binding	HCV NS3 hel inh	ZTA counter
O=C(Nc1ccc(Cl)cc1)Nc1csc([N+](=O)[O-])c1	0	33*	18	0	0	-4
COc1cccc(C#Cc2ccc3c(c2)O[C@H](CN(C)C(=O)c2ccccn2)[C@H](C)CN([C@@H](C)CO)S3(=O)=O)c1	·	·	·	0	·	·
O=C(CSc1nnnn1C1CCCCC1)Nc1ccc(F)cc1	-1	18*	-4	43*	-13	-3
COc1ccc(NC(=O)N(C)C[C@H]2Oc3ccc(NC(=O)NC(C)C)cc3CC(=O)N([C@@H](C)CO)C[C@H]2C)cc1	·	·	·	0	·	·
NC(N)=NCCCC(NC(=O)c1ccccc1)C(=O)Nc1ccc2ccccc2c1 (stereo not given)	2	5	·	0	·	-13
C[C@H]1CN([C@@H](C)CO)C(=O)c2cc(-c3ccccc3)cnc2O[C@@H]1CN(C)C(=O)Cc1cccnc1	·	·	·	0	·	·
